Shown are actives, neighbours in structure and some others; about 3% of the full set was active somewhere.
SENP8 block-1 = blocks the human protease SENP8 | purified SENP8, Z-RLRGG-aminoluciferin cleavage, luminescence | inhibition, % at 10 µM | hit rate 1.2% among 330,000; in the data active = inhibition above about 50%
Target sequence (Q96LD8 whole entry, looked up): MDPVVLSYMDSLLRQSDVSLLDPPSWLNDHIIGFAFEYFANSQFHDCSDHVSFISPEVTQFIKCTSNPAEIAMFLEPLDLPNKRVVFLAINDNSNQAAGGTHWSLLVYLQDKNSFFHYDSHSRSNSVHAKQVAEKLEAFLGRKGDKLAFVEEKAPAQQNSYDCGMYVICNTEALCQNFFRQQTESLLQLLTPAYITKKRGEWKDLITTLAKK
Apaf-1 inh = blocks human Apaf-1 apoptosome activity. reconstituted apoptosome caspase-3 activity, DEVD-Rh110 fluorescence. hit rate 0.71% among 330,000. inhibition, % at 20 µM. AID 489030; active = inhibition of at least 40% at 20 µM
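Assay system – apoptosome proteins · Medium – Hepes buffer, pH 7.5 · Also added – cytochrome c with DEVD-Rh110 · Timing – 30 min compound preincubation, 50 min activation, room temperature · Detection – Rh110 fluorescence, excitation 480 nm, emission 540 nm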
SENP8 block-2 = SENP8 (human) protease inhibition; Q96LD8; recombinant SENP8, Nedd8 substrate fluorescence; inhibition, % at 20 µM; hit rate 0.64% among 360,000; AID 602440; in the data active = inhibition mostly above about 40%, no sharp cut-off; inactive = mostly below about 27%
SENP6 block = inhibitors of human SENP6 protease; AID 2599; Recombinant SENP6 catalytic domain, aminoluciferin luminescence; inhibition, % at 10 µM; Q9GZR1; hit rate 1.8% among 330,000;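 active = inhibition above about 50% at the single tested dose, limit read from the data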
UBC13 inh = blocks human UBC13 polyubiquitin chain formation. P61088. TR-FRET. inhibition, % at 20 µM. hit rate 0.47% among 330,000. AID 485273; in the data active = inhibition above about 45%, passing the limit was not always enough
Target sequence (P61088 whole entry, looked up): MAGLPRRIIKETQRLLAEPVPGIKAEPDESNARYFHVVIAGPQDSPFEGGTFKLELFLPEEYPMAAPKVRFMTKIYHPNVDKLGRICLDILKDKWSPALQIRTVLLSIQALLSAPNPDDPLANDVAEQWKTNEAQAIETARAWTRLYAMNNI
SENP7 block = SENP7 protease inhibition. inhibition, % at 5 µM. recombinant SENP7, Z-RLRGG-aminoluciferin luminescence, 40 min. hit rate 1.5% among 330,000. Q9BQF6;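 active = inhibition above about 50% at the single test dose, limit read from the data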
A number is an active result; – = inactive; · = no result shown.

SMILES	SENP8 block-1	Apaf-1 inh	SENP8 block-2	SENP6 block	UBC13 inh	SENP7 block
CCCNC(=O)C[C@H]1CC[C@@H]2[C@H](COC[C@@H](O)CN2C(=O)c2ccccn2)O1	·	·	–	·	·	·
CS(=O)(=O)c1ccc(-c2sc3ccccc3c2C#CCCO)cc1	–	–	–	–	–	–
CN(C)c1ncnc2c1ncn2[C@H]1CN(CCN2CCOCC2)C[C@@H](CO)O1	·	·	–	·	·	·
CCOc1ccc(N(C)c2ccc(/C=C3/SC(=S)NC3=O)cc2)cc1	–	–	–	–	–	–
CCCC1NC(=O)c2cc3ccccc3cc2-n2c1nc1ccc(F)cc1c2=O (stereo not given)	·	·	–	·	·	·
C=CC(=O)Nc1ccc(CN2C(=O)N(c3c(Cl)c(OC)cc(OC)c3Cl)Cc3cnc(NCCCCN(CC)CC)nc32)cc1	–	63	–	–	63	–
Cc1ccc(CC(=O)c2ccc(Cl)cc2)cc1	–	–	–	–	–	–
CCc1cc(C(=O)OCC(=O)NCCc2ccccc2)sc1C	·	·	–	·	·	·
Cc1ccc(NC(=O)c2nsc(Cl)c2Cl)cc1	–	–	–	54	–	62
CN1CCN([C@@H]2CS(=O)(=O)N[C@H]2COCc2ccccc2)CC1	·	·	–	·	·	·
CC(=O)N(C)c1ccc(N=Cc2cc3c(cc2[N+](=O)[O-])OCO3)cc1	–	64.9	–	–	–	–
CCC(c1ccccc1)C(CC)c1cc(O)c(O)c(O)c1 (stereo not given)	·	·	64	·	·	·
O/N=C/c1ccc(OCc2ccccc2F)c(Cl)c1	80	–	–	92	–	75
CCOc1ccc(OCc2cccc(C(=O)N3CCCC3)c2)cc1	–	–	–	–	–	–
O=c1c2ccccc2sc2ccc(Cl)cc12	–	–	–	–	–	58
CCCc1nc2nc(C)c(NS(=O)(=O)c3ccc(C)c(C)c3)c(=O)n2[nH]1	·	·	–	·	·	·
COc1ccc(Cn2c(O)c(C=Nc3ccccc3C(=O)O)c3ccccc3c2=O)cc1	–	–	–	–	–	–
Cc1ccccc1C(=O)NCCN1CCC(n2c(=O)[nH]c3ccccc32)CC1	·	·	–	·	·	·
C=CCNc1nc(-c2sc(NC(=O)C(C)(C)C)nc2C)c(-n2cc(-c3ccccc3)nn2)s1	·	·	–	·	·	·
O=C(Nc1ccc2c(c1)OCCO2)c1cc(F)c(F)cc1Cl	–	–	–	–	–	–
CCc1ccc(NC(=O)CSc2nc3ccccc3c(=O)n2CCCC(=O)NCCCN2CCOCC2)cc1	–	–	–	–	–	–
CCc1ccc2nc(N3C(=O)C(O)=C(C(=O)c4ccco4)C3c3cccs3)sc2c1 (stereo not given)	–	–	–	55	–	–
[O-][N+]1=c2ccc(Nc3ccccc3)cc2=NC12CCCCC2	·	·	86	·	·	·
CCN(CC)c1ccc(N2C(=O)CSC2=S)cc1	–	–	55	–	–	–
Cn1cccc1/C=C1\SC(=S)N(Nc2ccccc2)C1=O	–	–	43	–	–	–
SMILES	SENP8 block-1	Apaf-1 inh	SENP8 block-2	SENP6 block	UBC13 inh	SENP7 block
CCC(C)c1ccccc1O (stereo not given)	–	–	–	–	–	–
CC1(C(=O)NCCC(F)(F)F)Cc2c(-c3ccccc3)ccnc2O1 (stereo not given)	·	·	–	·	·	·
CN(C)/C=C1/Sc2ccccc2C1=O	–	–	–	–	–	–
COC(=O)[C@]12CCCCC=C1N(Cc1cccc3ccccc13)C(=O)[C@H](CC(=O)N1CCN(C(=O)c3ccco3)CC1)C2	·	·	–	·	·	·
Cn1c(C(=O)NCCCN2CCc3ccccc3C2)cc2c(=O)n(C)c3ccccc3c21	–	–	–	–	56	–
CN(C)c1ccc(/C=N/N=C2/NC(=O)/C(=C/c3ccc([N+](=O)[O-])cc3)S2)cc1	–	–	–	69	–	–
O=C(CCc1ccc(S(=O)(=O)N2CCOCC2)cc1)N/N=C/c1ccc(F)cc1F	–	–	–	–	–	–
O=C(O)c1cccc(-c2ccc(/C=N/NC(=O)c3cccnc3)o2)c1	–	–	–	–	–	–
C=CCOc1ccc(/C=C2\SC(=S)N(C(C(=O)O)c3ccccc3)C2=O)cc1 (stereo not given)	·	·	42	·	·	·
O=C1c2cccc(NCCNCCO)c2C(=O)c2cccc(NCCNCCO)c21	·	·	44.0	·	·	·
Cc1cc2nc(-c3ccccc3O)[nH]c2cc1C	·	·	–	·	·	·
O=C(NCCNc1ccc2ccccc2c1)c1cccn2c(=O)c3sccc3nc12	–	51	·	56	–	–
Cn1cccc1/C=C1\SC(=Nc2cccc(O)c2)NC1=O	54.3	–	–	77.8	–	52.2
Cc1ccc(C)c(NC(=S)c2ccccn2)c1	–	–	–	–	–	–
CN1C(=O)/C(=C/c2ccc(O)c([N+](=O)[O-])c2)N(C)C1=S	87	–	–	91	–	83
COc1ccc(OCC(=O)NNC(=S)NC(=O)C2CCCCC2)cc1	–	–	–	–	–	–
O=C(CSc1nnc(SCc2ccccc2)s1)N/N=C/c1ccc(C(=O)O)cc1	51	–	–	–	–	–
O=C1C=C(O)c2[nH]c(=O)ccc2C1=O	·	·	64	·	·	·
CC(c1ccc2ccccc2c1)c1ccccc1C(=O)O (stereo not given)	·	·	–	·	·	·
COc1cccc(N=Nc2c(N)[nH]n3c(=O)c4c(nc23)CCCC4)c1	–	–	50	–	–	–
COc1ccc(/C=C2/SC(=S)N(CCC(=O)N3CCN(C)CC3)C2=O)cc1	–	–	37	–	–	–
Cc1ccc(C(=O)Nc2cnc3ccccc3c2)cc1	93.6	–	–	97.0	–	98.3
CCCCCC(=O)N1C[C@H](O)[C@@H](n2cc(COC(=O)c3ccccc3)nn2)C[C@@H]1c1ccc(OC)cc1	·	·	–	·	·	·
O=c1[nH]c(=O)n(C(c2ccccc2)(c2ccccc2)c2ccccc2)cc1N(CCO)CCO	·	·	–	·	·	·
O=C(Nc1cccnc1)c1ccc(Cl)c(S(=O)(=O)N2CCCCC2)c1	–	–	–	–	–	–
SMILES	SENP8 block-1	Apaf-1 inh	SENP8 block-2	SENP6 block	UBC13 inh	SENP7 block
Cc1ccc(N2C(=O)[C@@H]3[C@H](C2=O)C2c4ccccc4C=CN2[C@@H]3C(=O)c2ccco2)c(C)c1 (stereo not given in full)	–	87.0	–	–	–	50.9
CCCNC(=O)c1n[nH]c2c1CC(C(C)(C)CC)CC2 (stereo not given)	–	–	–	–	–	–
COc1ccc([C@@H]2CC(=O)[C@@H]3CN(S(=O)(=O)c4ccc(C)cc4)[C@H](c4ccccc4)C[C@@H]3N2S(=O)(=O)c2ccccc2)cc1	·	·	–	·	·	·
COc1ccc2cc1Oc1ccc(cc1)CC1c3c(cc(OC)c4c3Oc3cc5c(cc3O4)CCNC5C2)CCN1C (stereo not given)	–	41	45	–	110	–
COc1ccc(CNCC(O)(c2ccc(Cl)cc2)c2ccc(Cl)cc2)cc1OC	–	42	–	–	–	–
CCNC(=O)NC(=O)C(C)Sc1nc2ccccc2c(=O)n1-c1cccnc1 (stereo not given)	–	–	–	–	–	–
C/C(CCC(C)C)=N\Nc1ccc(S(N)(=O)=O)cc1[N+](=O)[O-]	–	–	–	–	–	–
CCOC(=O)c1sc(NC(=O)c2cccs2)nc1C	·	·	–	·	·	·
CCOc1ccc(NC(C)c2cc(Cl)ccc2O)cc1 (stereo not given)	–	–	46	–	–	–
